These results are taken from ChEMBL document CHEMBL4049426, “Identification of the Clinical Candidate (R)-(1-(4-Fluorophenyl)-6-((1-methyl-1H-pyrazol-4-yl)sulfonyl)-4,4a,5,6,7,8-hexahydro-1H-pyrazolo[3,4-g]isoquinolin-4a-yl)(4-(trifluoromethyl)pyridin-2-yl)methanone (CORT125134): A Selective Glucocorticoid Receptor (GR) Antagonist” (J Med Chem, 2017).

For one data set, the target named is Cytochrome P450 2C9 (Homo sapiens, UniProt P11712). The data set is described as follows: Inhibition of CYP2C9 (unknown origin). It counts as ADME.
Sequence of Cytochrome P450 2C9 (P11712 whole entry): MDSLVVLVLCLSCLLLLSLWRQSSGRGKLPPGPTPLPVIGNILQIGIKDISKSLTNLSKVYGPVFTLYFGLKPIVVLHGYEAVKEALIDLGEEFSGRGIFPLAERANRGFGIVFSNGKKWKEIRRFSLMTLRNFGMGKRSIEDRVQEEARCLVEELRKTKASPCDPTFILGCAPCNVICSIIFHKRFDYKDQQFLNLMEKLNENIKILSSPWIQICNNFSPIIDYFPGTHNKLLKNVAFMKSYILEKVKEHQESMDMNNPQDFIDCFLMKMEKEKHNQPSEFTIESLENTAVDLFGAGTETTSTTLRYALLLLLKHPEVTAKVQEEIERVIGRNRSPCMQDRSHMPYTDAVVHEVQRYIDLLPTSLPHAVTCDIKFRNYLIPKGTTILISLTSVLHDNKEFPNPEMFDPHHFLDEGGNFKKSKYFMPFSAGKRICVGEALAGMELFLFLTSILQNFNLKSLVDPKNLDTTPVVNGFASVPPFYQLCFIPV
For a further data set, the target named is T1, Cytochrome P450 2B6 (Homo sapiens, UniProt P20813).
T1 sequence (P20813 whole entry): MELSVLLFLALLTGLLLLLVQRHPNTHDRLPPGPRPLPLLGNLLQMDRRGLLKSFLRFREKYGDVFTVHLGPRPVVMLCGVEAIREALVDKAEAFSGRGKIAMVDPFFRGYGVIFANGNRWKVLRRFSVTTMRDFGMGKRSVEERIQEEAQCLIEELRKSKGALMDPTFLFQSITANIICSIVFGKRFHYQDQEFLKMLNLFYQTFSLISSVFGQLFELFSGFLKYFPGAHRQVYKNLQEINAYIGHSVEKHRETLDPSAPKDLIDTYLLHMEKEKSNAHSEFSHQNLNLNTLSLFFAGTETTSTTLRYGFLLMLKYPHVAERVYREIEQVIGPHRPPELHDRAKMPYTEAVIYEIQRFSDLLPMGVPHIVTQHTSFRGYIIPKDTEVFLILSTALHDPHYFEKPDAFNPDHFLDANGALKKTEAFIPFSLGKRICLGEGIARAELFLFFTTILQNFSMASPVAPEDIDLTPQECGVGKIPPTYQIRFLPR
The data set is described as follows: Inhibition of CYP2B6 (unknown origin). In kind it is ADME.

Data set [1] can be described thus: AUC in Sprague-Dawley CD-1 rat plasma at 5 mg/kg, po administered through gavage measured up to 24 hrs by LC/MS analysis. It counts as ADME, organism-based. The arrangement: dose 5 mg/kg, time < 24 hr, route oral. An outline of the steps:
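Jugular-catheterized male Sprague Dawley CD-1 rats (220-250g). Oral arm: five rats, 5mg/kg gavage, 1mg/mL in DMSO:0.5% methylcellulose 10:90, 5mL/kg, sampled pre-dose and 0.25-24 h. i.v. arm: three rats, 1mg/kg, 0.5mg/mL in DMSO:PEG400:propylene glycol 10:45:45, sampled pre-dose and 0.08-24 h. Plasma by LC/MS.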

In a further data set the target is T2, Cytochrome P450 2C8 (Homo sapiens, UniProt P10632).
T2 sequence (P10632 whole entry): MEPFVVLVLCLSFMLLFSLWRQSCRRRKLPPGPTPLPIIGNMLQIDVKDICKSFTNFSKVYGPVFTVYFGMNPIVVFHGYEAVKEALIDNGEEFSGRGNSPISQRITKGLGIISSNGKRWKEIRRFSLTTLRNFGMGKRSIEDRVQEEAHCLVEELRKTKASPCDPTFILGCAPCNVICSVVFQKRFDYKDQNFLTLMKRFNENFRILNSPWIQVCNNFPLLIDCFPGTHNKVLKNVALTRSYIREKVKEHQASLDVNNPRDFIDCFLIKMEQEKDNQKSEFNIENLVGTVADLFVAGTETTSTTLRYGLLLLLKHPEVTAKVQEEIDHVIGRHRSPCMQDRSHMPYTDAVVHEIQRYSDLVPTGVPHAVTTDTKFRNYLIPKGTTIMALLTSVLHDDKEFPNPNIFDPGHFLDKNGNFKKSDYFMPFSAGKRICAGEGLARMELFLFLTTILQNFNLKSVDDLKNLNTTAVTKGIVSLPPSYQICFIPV
Description: Inhibition of CYP2C8 (unknown origin).

Data set [2] in a line: AUC in Sprague-Dawley CD-1 rat plasma at 3 mg/kg, po administered as cassette dose via gavage measured up to 24 hrs by LC/MS analysis. It counts as ADME, organism-based. The arrangement: time < 24 hr, dose 3 mg/kg, route oral. An outline of the steps: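 Three male Sprague Dawley CD-1 rats (220-250g) with jugular vein catheters; three test compounds plus a reference dosed together by oral gavage, 3mg/kg each, in DMSO:0.5% methylcellulose 10:90 (0.6mg/mL per compound), 5mL/kg. Plasma sampled pre-dose and at 0.25, 0.5, 1, 2, 4, 6, 8, 24 h; LC/MS.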

For a further data set, the target named is T3, Cytochrome P450 1A2 (Homo sapiens, UniProt P05177).
T3 sequence (P05177 whole entry): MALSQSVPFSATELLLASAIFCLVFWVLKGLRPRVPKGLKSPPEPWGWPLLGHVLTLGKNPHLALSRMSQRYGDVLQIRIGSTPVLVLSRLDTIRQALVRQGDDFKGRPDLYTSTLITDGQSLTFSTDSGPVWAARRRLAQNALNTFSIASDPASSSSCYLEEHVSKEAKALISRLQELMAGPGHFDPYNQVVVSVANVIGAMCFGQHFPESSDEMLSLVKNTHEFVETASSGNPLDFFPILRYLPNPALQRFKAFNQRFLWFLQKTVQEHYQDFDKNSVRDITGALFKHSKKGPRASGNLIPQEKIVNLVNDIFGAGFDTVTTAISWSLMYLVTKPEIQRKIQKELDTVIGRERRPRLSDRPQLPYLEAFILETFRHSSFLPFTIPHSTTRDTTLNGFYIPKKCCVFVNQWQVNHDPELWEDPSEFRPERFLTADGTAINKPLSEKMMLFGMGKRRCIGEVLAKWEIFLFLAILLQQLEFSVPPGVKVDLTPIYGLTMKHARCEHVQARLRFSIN
Description: Time-dependent inhibition of CYP1A2 (unknown origin). In kind it is ADME.

The target in another data set is Cytochrome P450 3A4 (Homo sapiens, UniProt P08684). The data set is described as follows: Time-dependent inhibition of CYP3A4 (unknown origin). It counts as ADME.
Sequence of Cytochrome P450 3A4 (P08684 whole entry): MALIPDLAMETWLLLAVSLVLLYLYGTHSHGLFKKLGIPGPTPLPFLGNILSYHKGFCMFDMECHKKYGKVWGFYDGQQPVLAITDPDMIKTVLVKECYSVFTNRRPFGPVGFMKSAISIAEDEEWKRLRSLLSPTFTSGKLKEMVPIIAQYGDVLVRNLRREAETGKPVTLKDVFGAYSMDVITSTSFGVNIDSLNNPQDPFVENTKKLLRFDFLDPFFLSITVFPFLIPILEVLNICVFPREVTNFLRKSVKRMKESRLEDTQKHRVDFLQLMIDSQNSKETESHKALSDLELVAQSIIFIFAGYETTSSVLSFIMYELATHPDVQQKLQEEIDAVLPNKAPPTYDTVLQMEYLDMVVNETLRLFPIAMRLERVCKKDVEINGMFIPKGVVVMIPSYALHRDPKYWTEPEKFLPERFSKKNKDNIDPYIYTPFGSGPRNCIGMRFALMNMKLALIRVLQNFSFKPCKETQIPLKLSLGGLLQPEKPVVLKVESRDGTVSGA
Another data set addresses T4, androgen receptor (Homo sapiens, UniProt P10275).
T4 sequence (P10275 whole entry): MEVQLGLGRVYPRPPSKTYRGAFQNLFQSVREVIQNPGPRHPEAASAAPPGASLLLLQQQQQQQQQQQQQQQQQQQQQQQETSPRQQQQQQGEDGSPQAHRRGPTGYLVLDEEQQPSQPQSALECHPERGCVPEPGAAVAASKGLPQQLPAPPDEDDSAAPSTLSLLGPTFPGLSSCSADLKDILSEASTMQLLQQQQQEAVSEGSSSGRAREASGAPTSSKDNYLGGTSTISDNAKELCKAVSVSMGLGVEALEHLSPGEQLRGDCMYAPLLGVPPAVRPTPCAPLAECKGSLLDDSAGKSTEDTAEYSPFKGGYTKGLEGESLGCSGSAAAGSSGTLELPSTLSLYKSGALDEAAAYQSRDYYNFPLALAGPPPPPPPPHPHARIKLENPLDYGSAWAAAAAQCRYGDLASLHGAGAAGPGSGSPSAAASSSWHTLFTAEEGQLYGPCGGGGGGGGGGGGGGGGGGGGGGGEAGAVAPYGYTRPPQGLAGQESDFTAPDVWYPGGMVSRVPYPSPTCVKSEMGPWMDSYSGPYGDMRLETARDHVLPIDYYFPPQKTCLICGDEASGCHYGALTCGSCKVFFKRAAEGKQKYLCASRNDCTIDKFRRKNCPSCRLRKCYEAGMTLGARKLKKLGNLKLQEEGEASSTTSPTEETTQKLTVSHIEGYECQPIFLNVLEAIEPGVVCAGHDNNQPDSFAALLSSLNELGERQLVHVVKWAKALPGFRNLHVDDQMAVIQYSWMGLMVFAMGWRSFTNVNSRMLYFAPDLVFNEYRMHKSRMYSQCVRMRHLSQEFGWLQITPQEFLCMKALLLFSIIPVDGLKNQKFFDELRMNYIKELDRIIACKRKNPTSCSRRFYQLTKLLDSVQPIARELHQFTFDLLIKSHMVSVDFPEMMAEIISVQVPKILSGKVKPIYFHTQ
Description: Inhibition of radioligand binding to androgen receptor (unknown origin) at 1 uM relative to control.

Consider `Cn1cc(S(=O)(=O)N2CCC3=Cc4c(cnn4-c4ccc(F)cc4)C[C@]3(C(=O)c3cc(C(F)(F)F)ccn3)C2)cn1` [RELACORILANT], for which the IC50 (usually the concentration needed to halve the response being measured) on Cytochrome P450 2C9 was 2000 nM; against Cytochrome P450 2B6, over 10 µM; at Cytochrome P450 2C8 it was 210 nM. The AUC (commonly the area under the concentration-time curve, a measure of exposure) at 24 h was 1550 ng·h/mL in data set [1] and 1220 ng·h/mL in data set [2]. Besides, the TDI result at Cytochrome P450 1A2 and at Cytochrome P450 3A4 was “Not Active” throughout. Moreover, on androgen receptor, the inhibition (as a rule, the change of the read-out against control, counted positive when it falls) at 1 µM is under 10%.
